Compound activity from PubChem BioAssay.
This is a sample that favours compounds with a hit; in the whole collection about 2.3% have one here.
TAAR1 antagonist: antagonists of human TAAR1. Q96RJ0. CHO RD-HGA16 TAAR1, Fluo-8 calcium fluorescence, antagonist. inhibition, % at 3 µM. hit rate 1.5% among 360,000. AID 624466;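 active = inhibition above a per-plate cutoff, the mean inhibition of test compounds on that plate plus 3 SD, cut at about 49% in these data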;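 also: 0% = DMSO plus EC80 beta-PEA response and 100% = DMSO alone without agonist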
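test system = CHO RD-HGA16 cells bearing hTAAR1 | replication = singlicate | controls = DMSO-only wells and EC80 β-PEA-stimulated wells | reagent = EC80 β-phenethylamine stimulus | read-out basis = percent inhibition of PEA-evoked calcium signal, max/basal emission ratio | schedule = seeding 17-24 h prior, 75-min 37 °C, 30-min RT dye loading | signal = kinetic Fluo-8 calcium fluorescence measurement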
TAAR1 agonist: agonists of human TAAR1. CHO RD-HGA16 TAAR1, Fluo-8 calcium fluorescence; vehicle wells 0%, saturating PEA agonist 100%. hit rate 0.99% among 360,000. activation, % at 3 µM. AID 624467;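 active = activation above the mean activation of all test compounds in the run plus 3 SD, cut at about 38% in these data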
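Signal – calcium-sensitive Fluo-8 signal, excitation 470-495, emission 515-575 nm · System – RD-HGA16 (CHO) cells co-expressing Gα16 and hTAAR1 · Incubation – 17-24 h seeding, 75 min 37 °C dye, 30 min RT · Compound dosing – 3 µM single concentration · Repeats – no replicates (n 1)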
V1R ag counter: counter-screen for oxytocin receptor agonists: human V1a receptor agonists | P37288 | CHO-V1R cells, Fluo-8 calcium fluorescence, agonist mode; 0% DMSO, 100% 3 nM vasopressin | activation, % at 3 µM | hit rate 0.25% among 320,000;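 active = activation above the mean activation of all tested compounds plus 3 SD, per screening run, cut at about 20% in these data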;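 also: signal is peak over basal fluorescence ratio across a 100 second FLIPR read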
Target sequence (P37288 whole entry, looked up): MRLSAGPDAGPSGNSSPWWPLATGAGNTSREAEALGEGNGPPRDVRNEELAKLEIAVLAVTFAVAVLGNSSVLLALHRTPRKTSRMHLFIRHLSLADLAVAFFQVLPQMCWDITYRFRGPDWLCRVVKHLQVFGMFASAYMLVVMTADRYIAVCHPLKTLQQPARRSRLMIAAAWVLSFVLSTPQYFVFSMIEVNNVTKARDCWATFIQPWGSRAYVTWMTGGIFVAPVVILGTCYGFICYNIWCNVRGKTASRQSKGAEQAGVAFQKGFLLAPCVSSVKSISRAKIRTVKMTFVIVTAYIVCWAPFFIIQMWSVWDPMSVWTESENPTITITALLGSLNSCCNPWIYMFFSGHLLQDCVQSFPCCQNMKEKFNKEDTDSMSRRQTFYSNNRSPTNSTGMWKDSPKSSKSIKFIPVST
OXTR ag: activates the human oxytocin receptor; P30559; CHO-OTR cells, Fluo-8 calcium fluorescence; normalized: DMSO 0%, oxytocin 100%; activation, % at 3 µM; hit rate 0.32% among 320,000;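 active = activation above the mean of all tested compounds plus 3 SD, cutoff set per screening run, cut at about 20% in these data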;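 also: peak over basal fluorescence ratio from a 100 s FLIPR kinetic read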
OXTR potentiate: potentiators of human oxytocin receptor | hit rate 0.061% among 320,000 | CHO-OTR cells, Fluo-8 calcium fluorescence, potentiator mode; 0% = oxytocin EC15, 100% = EC100 | AID 2445 | activation, % at 3 µM;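 active = activation above that plate's cutoff, the mean activation of tested compounds plus 3 SD, cut at about 6.6% in these data, passing the limit was not always enough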;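 also: 100% uses oxytocin at 75 nM as the full agonist control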
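Measured by – Fluo-8 calcium dye fluorescence · Test system – human OTR in CHO cells · Dosing – one concentration, 3.0 µM compound · Controls – EC15 oxytocin alone as 0%, 75 nM oxytocin as 100% · Evaluation – normalized max/min fluorescence ratio, % activation · Timing – 6 min pre-incubation, 100 s read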
Starred values were filed as active, the others as inactive; x = not tested or not shown; ! = not confirmed by another sample.

SMILES	TAAR1 antagonist	TAAR1 agonist	V1R ag counter	OXTR ag	OXTR potentiate
Cc1cc(C(=O)CN2C(=O)CCC2=O)c(C)n1Cc1ccccc1	3	40*	4	12	-18
COc1ccc(C)c2sc(NC(=O)C3CC3)nc12	4	1	-1	-1	2
CCOC(=O)CSc1nnc(CNc2ccc(Cl)cc2)n1-c1ccccc1	52*	16	9	15	-11
Cc1ccc(-c2csc(N=C(N)N)n2)c(C)c1	-29	38*	3	0	-12
NC(=O)CCc1c[nH]c2ccccc12	7	3	1	2	-4
CC(C)c1ccc2c(c1)CC[C@H]1[C@](C)(CN)CCC[C@]21C	-2	38*!	x	x	x
O=c1[nH]c2ccc(NC(=S)NCCc3ccccc3)cc2[nH]1	29	41*	0	0	-4
CC(CCc1ccccc1)NC(=O)COc1ccc(S(=O)(=O)N2CCOCC2)cc1[N+](=O)[O-] (centres undefined)	5	10	3	5	-5
O=C1NC[C@@H](CCCCN2C[C@H](Cc3ccc(O)cc3)N(CC3CCCCC3)C(=O)C2=O)N(CCC2CCCCC2)C1=O	-4	43*	x	x	x
COc1cc(-c2cc(C(=O)N3CCN(c4ccccn4)CC3)c3ccccc3n2)cc(OC)c1OC	50*	16	-1	-2	1
O=C1N=c2ccccc2=C1c1sc(=S)n(-c2ccc(O)cc2)c1O	-11	0	0	-1	-15
CCc1ccc(CNC(=O)c2cc3c(C)nc4ccccc4c3o2)cc1	45	0	6	3	-7
Cn1cccc1C1Nc2ccccc2NC2=C1C(=O)CC(C)(C)C2 (centres undefined)	56*	16	1	0	-3
O=C(Nc1ccccc1Cl)Oc1ccc(Cl)cc1Cl	-13	4	-1	-2	-6
CCOc1ccc(C(=O)NC2CCN(C(=S)NCc3ccco3)CC2)cc1	-17	2	1	1	-3
O=C(O)c1cc2nc(-c3cccs3)cc(C(F)(F)F)n2n1	0	7	0	1	-10
COC(=O)C(Cc1c[nH]c2ccccc12)NC(=O)C(C)C (centres undefined)	11	3	0	1	-2
Cc1nn(-c2ccccc2)c(N2CCCC2)c1/C=N/NC(=O)c1cc(-c2cccnc2)nc2ccccc12	51*	10	-1	-2	-5
CCNC(=O)c1cc2c(c(-c3cccc(-c4cc5ccccc5o4)c3)n1)[C@H](CCO)N(C(=O)NC(C)C)C2	56*	12	x	x	x
CN(C)S(=O)(=O)N1CCC(Oc2ccc(C(=O)NC3Cc4ccccc4C3)cc2)CC1	58*	15	9	10	-23
CC(=O)NC1C(Oc2ccc3c(C)cc(=O)oc3c2)OC(COC(C)=O)C(OC(C)=O)C1OC(C)=O (centres undefined)	9	6	1	1	-1
CCN(CC)CC(=O)Nc1sc2c(c1C(=O)c1ccccc1OC)CCC2	-36	-2	-1	-2	-3
COc1ccc(-c2cc(C(=O)N3CCN(c4ccccc4)CC3)c3ccccc3n2)cc1	48	12	0	-1	-1
CCN1C(=O)c2cccc3c(Cl)ccc(c23)C1=O	-24	-1	-1	-2	-16
COc1cccc(CN2CCC(C(=O)Nc3ccc(-c4cccc(C)c4)cc3)CC2)c1O	12	38*	6	12	-12
SMILES	TAAR1 antagonist	TAAR1 agonist	V1R ag counter	OXTR ag	OXTR potentiate
Cn1nnnc1SCCNC(=O)C1CCC(=O)N(Cc2cccc(C(F)(F)F)c2)C1 (centres undefined)	-9	0	x	x	x
Cc1cc(OCc2cc(C(=O)N3CCC(Oc4cccnc4)CC3)no2)cc(C)c1Cl	53*	11	8	5	-18
CN(CC(=O)Nc1cccc(F)c1)CC(=O)Nc1ccccc1[N+](=O)[O-]	7	6	10	13	-9
CC(=O)N1CCN(c2ccccc2NC(=O)c2cc3ccccc3o2)CC1	52*	10	2	2	-4
CCOC(=O)C1CCCN(C(=O)CNC(=O)c2nn(-c3ccc(OC)c(Cl)c3)c(=O)c3ccccc23)C1 (centres undefined)	51*	38*	-2	-2	0
Cc1cccc(N2C(=O)c3cccc4c(N)ccc(c34)C2=O)c1	45	101*	139*	172*	-27
CCc1cccc(C)c1NC(=O)N(C)C1CCCCC1	-3	0	0	-2	-4
COc1cccc(NC(=O)CCc2c(C)nc3nc(CNC(=O)c4cccc(F)c4)nn3c2C)c1	3	2	4	0	-8
C=CC[C@H](CC(=O)N(CCO)Cc1ccccc1)C(=O)NC[C@H](OC(=O)[C@@H](CC=C)CC(=O)OC(C)(C)C)c1ccccc1	49*	13	-1	-1	-7
O=C(Nc1ccc(Cc2ccncc2)cc1)c1ccc(S(=O)(=O)N2CCCC2)cc1	57*	22	x	x	x
NC(Cc1ccc(C(F)(F)F)cc1)c1csc(NC(=O)Nc2ccccc2Cc2ccccc2)n1 (centres undefined)	33	21	x	x	x
CCCOc1ccc(C(=O)NNC(=S)NC(C)=O)cc1	-14	13	-2	-2	-8
CN(C)S(=O)(=O)Oc1cccc(C(=O)Nc2ccc(Cl)c(Cl)c2)c1	61*	41*	9	8	-30
O=C(NCCc1ccccn1)C(F)(F)C(F)(F)C(F)(F)C(F)(F)C(F)(F)C(F)(F)C(F)(F)C(F)F	-1	41*	0	0	1
O=C(NCCn1cc(SCc2ccccc2F)c2ccccc21)c1c(F)cccc1F	83*	2	2	1	-6
CC(C)CNC(=O)c1cccc(NC(=O)c2ccccc2-c2ccccc2C(=O)O)c1	-11	1	2	1	-3
O=c1c2ccccc2nc(COc2ccccc2)n1/N=C/c1cn[nH]c1-c1ccccc1	55*	9	3	-1	-6
CCCC(C(=O)Nc1ccc(S(=O)(=O)N2CCCC2)cc1)c1ccccc1 (centres undefined)	26	41*	6	10	-5
CCNC(=O)N(C)[C@H]1C[C@H]2c3[nH]c4ccccc4c3CCN2C[C@H]1[C@H](C)O	-4	1	x	x	x
Cc1ccc(-c2nn(-c3ccccc3)cc2CN(Cc2ccccc2)C(=O)c2ccco2)o1	56*	8	1	0	-5
COc1cccc(NC(=O)CN(C)C(=O)c2cn(-c3ccccc3)nc2-c2cccs2)c1	61*	11	2	0	-7
CN(C)c1ccc2nc3c(=O)[nH]c(=O)nc-3n(CC(O)C(O)C(O)CO)c2c1 (centres undefined)	8	33	35*	23*	-11
CCN(CC)CCN1C(=O)C(O)=C(C(=O)c2cc3ccccc3o2)C1c1cccnc1 (centres undefined)	-17	11	3	1	0
